Source: PubChem BioAssay (several laboratories)
Shown are actives, neighbours in structure and some others; about 4.2% of the full set was active somewhere.
XBP1 UPR activ: activators of adaptive XBP1 UPR arm, primary screen, cell-based, CHO-XBP1 luciferase reporter, luminescence, uHTS; IRE1-XBP1 UPR activation; percent of tunicamycin response, DMSO as zero; activation, % at 20 µM; 0.33% of 330,000 active;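 active means versus positive control, 20 µM dose yields 30% or more activation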;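 further: 100% = tunicamycin at 10 µg/mL and 0% = DMSO only wells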
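Material: IRE1-XBP1 luciferase reporter CHO line / Quantity: one thousand reporter cells per well / Buffer or medium: F12 with 10% serum / Compound: 20 µM single concentration, DMSO 1% / Times: 6 h treatment, 37 °C / Detection: Steady-Glo luciferase glow luminescence, 10 min after reagent addition / Benchmarks: tunicamycin high, DMSO low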
TMEM16A inh: TMEM16A chloride channel inhibitors, primary screen, cell-based, HTS. Anoctamin-1 (Mus musculus), Q8BHY3. HEK293 TMEM16A/YFP iodide influx fluorescence, ionomycin. normalized B-score (activity score, 25-100; higher = stronger inhibition) at 10 µM. 1.2% of 310,000 active;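 active means ratio plate-corrected score three or more library SD toward inhibition, starting fluorescence score within five deviations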;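 further: score derived from kinetic fluorescence span divided by baseline fluorescence per well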
Target sequence (Q8BHY3 whole entry, looked up): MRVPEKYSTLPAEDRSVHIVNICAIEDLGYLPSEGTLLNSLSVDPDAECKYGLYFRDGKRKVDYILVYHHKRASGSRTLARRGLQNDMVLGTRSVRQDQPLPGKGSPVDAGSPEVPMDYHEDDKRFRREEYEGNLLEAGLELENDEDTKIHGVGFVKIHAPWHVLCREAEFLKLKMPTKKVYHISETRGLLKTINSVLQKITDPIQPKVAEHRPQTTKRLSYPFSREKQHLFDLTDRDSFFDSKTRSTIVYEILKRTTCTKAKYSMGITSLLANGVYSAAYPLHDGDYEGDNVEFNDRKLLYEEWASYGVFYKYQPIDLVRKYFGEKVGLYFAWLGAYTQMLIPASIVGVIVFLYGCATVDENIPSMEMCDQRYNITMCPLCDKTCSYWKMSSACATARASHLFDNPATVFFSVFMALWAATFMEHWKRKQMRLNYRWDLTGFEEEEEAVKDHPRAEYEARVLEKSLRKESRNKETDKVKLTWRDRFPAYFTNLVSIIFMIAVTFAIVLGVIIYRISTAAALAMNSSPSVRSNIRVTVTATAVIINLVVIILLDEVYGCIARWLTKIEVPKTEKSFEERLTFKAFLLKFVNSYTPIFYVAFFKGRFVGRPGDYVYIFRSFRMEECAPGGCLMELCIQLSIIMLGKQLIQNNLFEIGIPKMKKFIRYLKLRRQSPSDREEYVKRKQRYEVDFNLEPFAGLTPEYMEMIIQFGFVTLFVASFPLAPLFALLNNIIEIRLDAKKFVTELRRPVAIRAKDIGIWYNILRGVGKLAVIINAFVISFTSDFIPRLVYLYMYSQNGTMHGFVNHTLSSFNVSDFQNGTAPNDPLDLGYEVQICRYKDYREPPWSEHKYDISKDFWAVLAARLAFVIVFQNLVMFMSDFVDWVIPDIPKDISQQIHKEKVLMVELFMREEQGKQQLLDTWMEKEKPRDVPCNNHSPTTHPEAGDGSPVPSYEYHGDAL
UPR CHOP act: activators of apoptotic CHOP UPR arm, primary screen, cell-based, CHO-CHOP luciferase reporter, luminescence, uHTS; 0.34% of 330,000 active; AID 449763, 2010; UPR activation; percent of tunicamycin response over DMSO baseline; activation, % at 10 µM;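 active means at 10 µM dose, activation of 40% or more, normalized to positive control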;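 further: 100% = tunicamycin at 10 µg/mL and 0% = DMSO alone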
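System: CHO-CHOP luciferase reporter cell line | Buffer or medium: F12 medium containing 10% fetal bovine serum | Doses: One dose, 10 µM in 0.5% DMSO | Times: 6 h compound exposure at 37 °C after overnight seeding | Signal: Luciferase luminescence | Read-out: % activation vs tunicamycin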
CHOP inhibitor: inhibitors of CHOP promoter induction, primary screen, cell-based, unfolded protein response, luciferase reporter | CHO-K1 CHOP-promoter luciferase, tunicamycin-induced, 15-18 h | inhibition, % at 10 µM | 3.8% of 220,000 active | AID 2732, 2010;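 active means compounds that reduced the stress-induced luciferase reporter signal by more than about 70% of percent inhibition, limit read from the data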;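 further: 0% = tunicamycin plus vehicle and 100% = wells without tunicamycin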
Hep lipid drop: inhibitors of hepatocyte lipid droplet formation, primary screen, imaging, high-throughput imaging, BODIPY stain; AML12 mouse hepatocytes, oleate lipid droplets; inhibition, % at 6.5 µM; 0.4% of 240,000 active; AID 1656, 2009;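 active means lipid droplet intensity inhibited by at least 50%, with more than 500 cells counted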
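Assay system: AML12 hepatocytes (mouse); Probe or stimulus: oleic acid at 100 µM to induce lipid droplet formation; Dosing: compound at 6.5 µM only; Schedule: compound with oleate, overnight; Detection: fluorescence imaging, 20x objective, two fields per well; Measure: % inhibition of lipid droplet signal.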
TMEM16A act: TMEM16A chloride channel activators or potentiators, primary screen, cell-based, HTS | Anoctamin-1 (Mus musculus), Q8BHY3 | HEK293 TMEM16A/YFP-H148Q/I152L, iodide quench fluorescence; stronger effect = lower value | B-score at 10 µM | 0.3% of 340,000 active;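 active means fluorescence-ratio B-score plate-corrected deviation score at least 3 library SD below zero, with starting fluorescence score within 5 deviations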;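 further: channel opened by trigger with iodide after compound preincubation; score built on the fluorescence ratio of max minus min over baseline; more negative score means more quench and so TMEM16A activation or potentiation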
Hep lipid conf: hepatocyte lipid droplet accumulation inhibitors, confirmation, imaging, AML12 mouse hepatocytes, single concentration, high-content; shares compounds with Hep lipid drop; 65% of 870 active; inhibition, % at 5.2 µM; BODIPY lipid droplet imaging; droplets induced with 100 µM oleic acid; AID 463183, 2010;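 active means inhibition of lipid droplet metric at least 50%, with more than 300 cells in each of four replicates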;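 further: plate controls were DMSO with oleic acid for no effect and 5 µM Triacsin-C for full effect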
AML12 tox img: AML12 hepatocyte cytotoxicity, counter-screen for hepatic lipid droplet formation project, imaging, DAPI nuclear morphology imaging; AID 463200, 2010; shares compounds with Hep lipid drop; z-score at 5 µM; 3% of 870 active; AML12 mouse hepatocytes; stronger effect = higher value; cells fed 100 µM oleate overnight; in the data active means z-score above about 6.3;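 further: compound exposure lasted overnight at 37 °C before fixation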
AML12 tox conf: AML12 hepatocyte cytotoxicity, confirmation, cytotoxicity control for hepatic lipid droplet formation project, cell-based, single concentration; shares compounds with Hep lipid drop; AML12 mouse hepatocyte viability, ATP luminescence; cells loaded with 100 µM oleic acid; 530 tested, under 10 active; cytotoxicity, % at 50 µM;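 active means cytotoxicity above 50% in each of four replicates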;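 further: compound exposure lasted overnight at 37 °C before the ATP read; 0% = DMSO-treated cells and 100% = wells with no cells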
* marks the source's active call; other numbers are inactive results; i = inactive; x = no result given.

SMILES | XBP1 UPR activ | TMEM16A inh | UPR CHOP act | CHOP inhibitor | Hep lipid drop | TMEM16A act | Hep lipid conf | AML12 tox img | others
CC(=O)N1CCN(C2=NC(=O)/C(=C/c3ccc(OS(=O)(=O)c4ccccc4)cc3)S2)CC1 | 1 | i | -1 | x | 12 | i | x | x
COc1cc(C2N3CC4(C)CN2CC(C)(C3)C4)ccc1O (stereo not given) | 0 | i | -2 | 22 | 92* | i | 5 | -1.6
COc1ccc(-c2cc(-c3ccccc3)nc3ncnn23)cc1 | 5 | i | -1 | 29 | 11 | i | x | x
O=C1c2ccccc2C(=O)c2c(Nc3ccc(CCO)cc3)ccc(O)c21 | 0 | i | 2 | 6 | 113* | i | 115* | 0.44
CCOC(=O)C1=C(N)Oc2cc(C)[nH]c(=O)c2C1c1ccncc1 (stereo not given) | -3 | i | 0 | -5 | x | i | x | x
COc1ccc(-n2c(=O)c3ccccc3n(CC(=O)Nc3cc(C)on3)c2=O)cc1OC | 1 | i | 2 | -25 | 52* | i | 31 | -0.63
Cc1cc(C)nc(NC(=O)/C=C/c2ccccc2Cl)n1 | 3 | i | 5 | 15 | -3 | i | x | x
Cc1noc(C)c1C(=O)Nc1ccc(F)cc1F | -1 | i | -2 | -8 | 55* | i | 28 | -0.47
CCc1ccc(NS(=O)(=O)c2c(C(=O)N3CCOCC3)c(C)n(C)c2C)cc1 | -2 | i | -1 | x | 7 | i | x | x
CCc1ccc2[nH]c(=O)c(C(c3nnnn3Cc3ccccc3)N3CCOCC3)cc2c1 (stereo not given) | 0 | i | -2 | 0 | x | i | x | x
Cc1nnc(SCC(=O)Nc2cc(-c3cc(C)c(C)cc3C)nn2-c2ccccc2)s1 | -1 | i | -1 | 42 | 78* | i | 89* | -0.66 | AML12 tox conf=-7
Nc1ccc2nc(Cc3ccccc3)[nH]c2c1 | 3 | i | 4 | 2 | 54* | i | -11 | 0.2
O=c1nc2n(CCO)c3ccccc3cc-2c(=O)[nH]1 | x | x | x | x | x | i | x | x
CC(C)c1ccc(NC(=O)CSc2nc3ccccc3nc2N2CCCC2)cc1 | -1 | i | 1 | x | 70* | i | 105* | 0.32 | AML12 tox conf=6
CCOC(=O)C1CCN(c2c(NCc3ccc(C(=O)NC4CCCC4)cc3)c(=O)c2=O)CC1 | 1 | i | 0 | 60 | x | i | x | x
O=C(Nc1cccc(S(=O)(=O)N2CCCC2)c1)c1ccco1 | 0 | x | 0 | x | x | i | x | x
Cc1[nH]n(-c2ccccc2)c(=O)c1N=Nc1c(Cl)cccc1Cl | -5 | i | 0 | x | 1 | i | x | x
O=C(N/N=C/c1ccc([N+](=O)[O-])o1)c1cn(-c2ccccc2)nc1-c1ccc(Cl)cc1 | 7 | i | 13 | -61 | -2 | i | x | x
CCOc1ccccc1N=Nc1c(C)[nH]n(-c2ccccc2)c1=O | -2 | i | -2 | x | 76* | i | 13 | 0.31
O=[N+]([O-])c1ccc(-[n+]2nc(-c3ccccc3)nn2-c2ccccc2)cc1 | -6 | i | -2 | x | 87* | i | 115* | -0.74 | AML12 tox conf=12
O=C(NNC(=S)Nc1ccccc1)NNC(=S)Nc1ccccc1 | -3 | i | 0 | 24 | 1 | i | x | x
CC(=O)c1ccc(N2CCCC2)c(F)c1 | -5 | i | 2 | 31 | 53* | x | 23 | -0.96
COc1cccc(-c2nc(NCc3ccccc3)c3ccccc3n2)c1O | 2 | i | 2 | x | 69* | i | 55* | -0.68 | AML12 tox conf=-5
Cc1ccc(/C=C/C(=O)NCC2COc3ccccc3O2)o1 (stereo not given) | -2 | i | 0 | -66 | 53* | i | 18 | -0.28
CN(C(=O)CN1C(=O)/C(=C/c2ccccc2F)SC1=S)C1CCS(=O)(=O)C1 (stereo not given) | -4 | i | 0 | x | 0 | i | x | x
SMILES | XBP1 UPR activ | TMEM16A inh | UPR CHOP act | CHOP inhibitor | Hep lipid drop | TMEM16A act | Hep lipid conf | AML12 tox img | others
CC(=O)c1ccc(N=Nc2c(C)[nH]n(-c3ccccc3)c2=O)cc1 | -4 | i | 3 | x | 28 | i | x | x
CCc1nnc(SCC(=O)Nc2ccc(F)cc2)o1 | -5 | i | 2 | x | -8 | i | x | x
Cc1ccc(C2(C)NC(=O)N(CC(=O)NC(C)c3ccccc3)C2=O)cc1 (stereo not given) | -1 | i | 2 | x | -6 | i | x | x
COc1cc(NC(=O)CCN2CCN(C/C=C/c3ccccc3)CC2)cc(OC)c1 | -3 | i | 1 | x | -12 | i | x | x
COc1cc(NC(=O)c2oc3ccccc3c2C)ccc1NC(=O)c1ccco1 | 3 | i | 7 | x | 102* | i | 111* | 0.032 | AML12 tox conf=19
COc1ccc(F)cc1CN1CCN(c2ncnc3scc(-c4ccccc4)c23)CC1 | -2 | i | 2 | 37 | 56* | i | -3 | 0.65
CC(C)Oc1ccccc1/C=N/Nc1ccccc1[N+](=O)[O-] | -2 | i | 1 | 76* | 95* | i | 115* | 0.61
CS(=O)(=O)Nc1ccc(C(=O)Nc2ccccc2C(=O)NCc2ccco2)cc1 | -1 | i | -1 | x | 57* | i | -3 | -0.51
COc1ccc(C2(c3ccc(OC)cc3)NC(=O)N(CC(=O)Nc3ccc(C(N)=O)cc3)C2=O)cc1 | 2 | i | 0 | x | -10 | i | x | x
CCCCCc1cc(=O)oc2c(C(CCN3CCCC(C)C3)c3ccc(N(C)C)cc3)c(OC)cc(OC)c12 (stereo not given) | 22 | i | 20 | 84* | 62* | i | 11 | 0.22
COc1ccccc1NC1=C(N2CCCCC2)C(=O)c2ccccc2C1=O | 0 | i | 0 | -9 | 69* | i | 40 | -0.26
